Screening results: PubChem BioAssay, several laboratories
Shown are actives, neighbours in structure and some others; about 2.6% of the full set was active somewhere.
rCAG binder = binders of r(CAG) RNA repeats, primary screen, biochemical, fluorescence. r(CAG) RNA repeat, TO-PRO-1 dye displacement fluorescence. inhibition, % at 3 µM. actives 1.3% (n = 370,000). AID 651821, 2012;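 active = inhibition above the plate cutoff, the mean of all test compounds on that plate plus 3 SD, cut at about 35% in these data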;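 note: 0% = DMSO alone and 100% = 100 µM mitoxantrone as full dye displacement; higher means more dye released from RNA so lower well fluorescence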
Scp-1 inhibitor = Scp-1 phosphatase inhibitors, primary screen, biochemical, colorimetric, uHTS | Carboxy-terminal domain RNA polymerase II polypeptide A small phosphatase 1 (Homo … | Recombinant Scp1, phosphopeptide, malachite green phosphate absorbance | inhibition, % at 20 µM | actives 0.88% (n = 340,000) | AID 493091, 2011;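 active = inhibition above about 50% at 20 µM, limit read from the data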;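 note: plate controls were DMSO wells with enzyme for no effect and wells lacking enzyme for full effect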
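Times: enzyme reaction 45 min at room temperature, colour 5 min, stabilisation 30 min. Material: SCP-1 catalytic fragment, aa 76-261. Medium: Acidic Tris acetate buffer with magnesium and detergent. Signal: colorimetric free-phosphate detection, absorbance 630 nm. Read-out basis: % inhibition of SCP-1 phosphate liberation. Reagent: Phosphorylated 17-residue peptide substrate.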
STEP block = STEP phosphatase inhibitors, primary screen, biochemical, fluorescence intensity, uHTS | AID 588621, 2011 | Tyrosine-protein phosphatase non-receptor type 5 (Homo sapiens), P54829 | actives 0.25% (n = 360,000) | inhibition, % at 20 µM | recombinant STEP, OMFP fluorogenic substrate;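 active = inhibition at 20 µM, scaled per plate between control wells, above about 37%, limit read from the data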;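 note: 0% = DMSO with enzyme and substrate and 100% = substrate only without enzyme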
Target sequence (P54829 whole entry, looked up): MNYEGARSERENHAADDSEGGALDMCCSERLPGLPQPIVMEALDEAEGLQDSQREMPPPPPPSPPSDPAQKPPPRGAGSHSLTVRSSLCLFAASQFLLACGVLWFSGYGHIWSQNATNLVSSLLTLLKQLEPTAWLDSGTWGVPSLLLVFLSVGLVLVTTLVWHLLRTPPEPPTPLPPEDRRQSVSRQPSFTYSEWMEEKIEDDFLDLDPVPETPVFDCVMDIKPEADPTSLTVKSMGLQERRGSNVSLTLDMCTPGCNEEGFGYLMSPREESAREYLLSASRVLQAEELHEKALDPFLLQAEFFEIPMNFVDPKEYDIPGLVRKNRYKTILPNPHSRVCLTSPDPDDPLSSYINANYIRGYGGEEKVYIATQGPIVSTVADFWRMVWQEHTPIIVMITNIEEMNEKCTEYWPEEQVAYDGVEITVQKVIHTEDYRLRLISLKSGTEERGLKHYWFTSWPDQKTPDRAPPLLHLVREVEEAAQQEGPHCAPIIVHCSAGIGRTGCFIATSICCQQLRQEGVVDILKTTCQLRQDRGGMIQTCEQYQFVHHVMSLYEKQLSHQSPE
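Material: STEP (striatal-enriched tyrosine phosphatase) enzyme, cell-free; Compound dosing: 20 µM single dose in 1% DMSO; Technique: fluorescence read at 480 nm ex / 540 nm em; Times: reaction 20 min, ambient temperature; Medium: 50 mM Bis-Tris pH 6.0 with 2.5 mM DTT and 0.005% Tween 20; Also added: OMFP at 25 µM.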
NadD inh = inhibitors of S. aureus NadD, primary screen, biochemical, colorimetric, uHTS; Nicotinate-nucleotide adenylyltransferase NadD (Staphylococcus aureus N315); purified NadD enzyme, colorimetric absorbance read-out; inhibition, % at 20 µM; actives 0.78% (n = 360,000); AID 602399, 2012; in the data active = inhibition above about 26%
LMPTP inh = LMPTP phosphatase inhibitors, primary screen, biochemical, fluorescence intensity, uHTS; recombinant LMPTP-A, OMFP fluorogenic substrate; inhibition, % at 20 µM; actives 0.22% (n = 360,000); AID 651560, 2012;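 active = compounds that cut the enzyme signal by at least half of the control window in the single-dose screen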;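 note: plate controls were DMSO wells with enzyme plus substrate for no effect and substrate without enzyme for full effect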
Target sequence (P24666 whole entry, looked up): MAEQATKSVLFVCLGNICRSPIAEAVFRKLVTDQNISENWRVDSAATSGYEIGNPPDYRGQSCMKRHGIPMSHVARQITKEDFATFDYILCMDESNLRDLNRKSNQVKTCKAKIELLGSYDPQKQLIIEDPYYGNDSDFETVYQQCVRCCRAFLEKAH
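Test system – LMPTP-A phosphatase enzyme · Quantity – 0.625 nM LMPTP-A final · Reagent – OMFP substrate, 400 µM final · Dosing – one test concentration per compound, 20 µM, with 3% DMSO overall · Timing – 50 min enzyme reaction at room temperature, protected from light · Detection – fluorescence intensity · Controls – substrate-only low control, DMSO enzyme-plus-substrate high control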
* hit, by the source's call; / = not tested or not shown.

SMILES	rCAG binder	Scp-1 inhibitor	STEP block	NadD inh	LMPTP inh
CC[C@@H]1C=C(C(=O)O)[C@H](c2ccc(F)cc2)N1S(=O)(=O)c1ccc(C)cc1	3.0	-4.2	2.9	-3.9	-1.6
O=C(Oc1ccc([N+](=O)[O-])cc1)C1CC(=O)N(c2ccc3c(c2)OCCO3)C1 (stereo not drawn)	5.1	69.4*	-1.3	-1.8	3.8
Cc1ccc(C)n1-c1cc(S(=O)(=O)N2CCOCC2)ccc1N1CCCC1	10.8	1.7	3.8	34.9*	1.7
CCCCCCCCNC(=O)C1CSCCS(=O)(=O)N1Cc1ccc(F)cc1 (stereo not drawn)	-1.3	/	/	/	/
CC(Sc1nnc(-c2ccco2)n1C)C(=O)Nc1ccc(N2CCOCC2)cc1 (stereo not drawn)	-5.8	-4.9	-0.6	-5.1	-0.4
CCCCCNC(=O)C(c1ccccc1F)n1c(=O)c(-c2ccco2)nc2ccccc21 (stereo not drawn)	39.7*	/	/	/	2.6
O=C(Nc1ccc(C(=O)O)cc1)Nc1ccc([N+](=O)[O-])cc1	5.8	-16.1	-2.5	-6.9	0.1
Cc1ccc(-c2nc3c(Cl)cc(C(F)(F)F)cn3c2Cc2ccsc2)cc1	55.1*	/	/	8.1	0.4
COc1ccc(-c2cc(NC(=O)Cc3c(C)[nH]c4ccccc34)ccc2Nc2cccnc2)cc1F	13.9	/	/	/	/
Cc1nnsc1-c1c(C(=O)N2CCOCC2)c(C)nn1-c1ccccc1	-1.4	-3.8	-1.0	-1.0	-0.4
O=C(Nc1ccccc1N1CCOCC1)c1cccc(S(=O)(=O)Nc2ccccc2F)c1	36.6*	-2.2	-0.9	1.2	-0.7
CCOc1ccc(-c2nnn(CC(=O)NCc3ccco3)n2)cc1	5.4	-1.3	5.8	5.9	-1.6
CN(Cc1ccccc1)C1=CC(=[N+]2CCCC2)CC(C)(C)C1	-2.0	102.9*	0.8	11.5	0.4
Cc1cc(N2CCN(C(=O)Nc3ccccc3C#N)CC2)c2ccccc2n1	-2.7	6.3	2.0	-4.8	51.1*
CCCNC(=O)c1ccccc1NS(=O)(=O)c1ccc(OC)c(OC)c1	1.9	2.5	1.6	-5.2	-1.2
CCOC(=O)CC[C@@H]1CC[C@]2(CCCN(C(=O)C(C)(C)C)C2)O1	-0.8	/	/	/	/
CC(C)(O)C1Cc2cc(/C=C/C(=O)O)c(O)cc2O1 (stereo not drawn)	3.0	95.1*	1.1	20.6	1.1
CCOC(=O)c1c(N)sc(N)c1C(=O)OCC	9.1	4.4	-2.0	6.3	0.8
CNC(=S)N/N=C/c1cc(Br)cc(Br)c1O	10.1	-9.4	-3.5	7.6	0.8
CCOC(=O)[C@@]12CN(C(=O)OC(C)(C)C)CC=C1N(Cc1ccc(OC)cc1)C(=O)[C@H]2CC(=O)NCCC(C)C	-1.8	/	/	/	/
Cn1c(SCC(=O)Nc2ccccc2-c2ccccc2)nnc1-c1cnccn1	5.0	/	/	/	/
O=C(O)c1ccccc1	-1.3	1.4	0.2	3.0	-2.0
O=C1NN(c2ccc(F)c(Cl)c2)C(=O)/C1=C\c1cccc(OC(=O)c2cccs2)c1	89.8*	26.7	9.5	30.0*	8.3
CCOC(=O)CC(NS(=O)(=O)c1ccc(OC)c(OC)c1)c1cccc([N+](=O)[O-])c1 (stereo not drawn)	2.1	-5.3	-0.6	-3.2	-1.0
Cc1cccc(OCC(=O)Nc2ccc(C(=O)Nc3ccccc3C(=O)O)cc2)c1C	41.1*	35.8	3.5	6.8	0.4
SMILES	rCAG binder	Scp-1 inhibitor	STEP block	NadD inh	LMPTP inh
CN1/C(=C/C=C/c2n(C)c3cc([N+](=O)[O-])c([N+](=O)[O-])cc3[n+]2C)C(C)(C)c2ccccc21	22.3	/	23.5	0.3	58.1*
N=C1/C(=C\c2ccc(-c3ccc(C(=O)O)cc3)o2)C(=O)N=C2SC=C(c3ccccc3)N12	17.7	81.1*	60.6*	67.4*	65.4*
Cc1ccc(-n2c(C)cc(C(=O)OCC(=O)N3CCOCC3)c2C)cc1	0.1	-12.4	0.3	1.1	-2.2
COc1cc(/C=C(\C#N)c2nc3ccc(C)cc3[nH]2)cc([N+](=O)[O-])c1O	62.6*	39.9	8.2	18.5	7.9
CCOC(=O)c1cccc(NC(=O)CN(C)S(=O)(=O)c2cc3ccccc3s2)c1	6.2	/	/	/	/
Cc1cc(N/N=C/c2ccc(O)cc2)c2cccc(C)c2n1	19.5	-0.6	2.1	9.1	57.4*
CCOc1ccc(S(=O)(=O)Nc2ccccc2C(=O)NCc2ccco2)cc1	20.6	-13.9	-0.9	-4.6	0.0
COc1ccc(/C=C2\C(=O)N(c3c(Cl)cc(Cl)cc3Cl)N=C2NC(=O)c2cccc([N+](=O)[O-])c2)cc1	/	-15.8	8.5	83.7*	3.8
C#CCOc1ccc(/C=C2/C(=O)N(c3cccc(C(=O)O)c3)N=C2C)cc1OC	7.4	58.1*	7.1	-8.5	1.6
NS(=O)(=O)c1ccc(CNC(=S)Nc2ccc(F)c(Cl)c2)cc1	4.6	-9.3	-1.8	-3.3	1.6
COc1ccc(NC(=O)Nc2ccc3c(c2)C(=O)N([C@H](C)CO)C[C@H](C)[C@@H](CN(C)Cc2ccc(Cl)c(Cl)c2)OCCCC[C@@H](C)O3)cc1	19.4	/	2.7	39.6*	3.3
Nc1ccc(N)c(C(=O)O)c1	/	95.8*	96.3*	33.4*	81.2*
O=C(COC(=O)c1cc2c(s1)CCCC2)Nc1ccc(Cl)cn1	2.9	-9.2	-2.0	2.8	-0.4
COc1ccc(-n2c(C)cc(/C=C3\SC(=S)NC3=O)c2C)cc1	13.5	-0.9	0.0	44.8*	2.4
O=C(CSc1nnc(-c2cccc(Cl)c2)n1Cc1ccco1)Nc1ccc2c(c1)OCO2	5.2	/	/	/	/
O=C(NCCc1c[nH]c2ccccc12)OCc1cn(Cc2ccc(F)c(F)c2)nn1	1.8	/	/	/	/
Cc1ccc(NS(=O)(=O)c2ccc3[nH]c(=O)c(=O)[nH]c3c2)cc1Cl	13.2	-4.2	0.8	10.3	0.9
Nc1ccc(C(=O)O)c(O)c1	3.6	24.1	-1.0	-0.4	-0.4
C=C(C)C(=O)Oc1ccc(N=Nc2ccc(C)cc2)ccc1=O	27.8	85.4*	11.4	11.2	10.1
O=C(O)C(O)c1ccco1 (stereo not drawn)	/	77.3*	53.1*	7.7	31.2
CCCC(C)C(=O)NC1CCCCN(Cc2ccccc2C)C1=O (stereo not drawn)	-1.5	/	/	/	/
